Laboratory results from ChEMBL document CHEMBL1155524, “Bis-azaaromatic quaternary ammonium salts as ligands for the blood-brain barrier choline transporter” (Bioorg Med Chem Lett, 2010).
pKi: −log10 of the molar value.

test: Binding affinity to blood-brain barrier choline transporter in rat brain assessed as inhibition of [3H]choline uptake; format: tissue-based
Procedure, shortened: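 In situ rat brain perfusion (Takasato method, Allen and Smith modification). Analog co-perfused at a single concentration, with brain uptake of [3H]-choline measured. Ki is the analog concentration inhibiting 50% of [3H]-choline uptake into brain, derived from the single-concentration inhibition. n = 4–6 animals. Ki values compared by ANOVA with Bonferroni multiple comparisons test.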

| SMILES | pKi |
| --- | --- |
| Cc1cc[n+](CCC#Cc2ccc(C#CCC[n+]3ccc(C)c(C)c3)cc2)cc1C | 5.08 |
| Cc1ccc[n+](CCCCCCCCCCCC[n+]2cccc(C)c2)c1 | 4.44 |
| C(#Cc1ccc(C#CCC[n+]2ccc3c(c2)CCCC3)cc1)CC[n+]1ccc2c(c1)CCCC2 | 5.27 |
| Cc1ccc[n+](CCCCCCCC[n+]2cccc(C)c2)c1 | 4.62 |
| Cc1cc[n+](CCC#Cc2ccc(C#CCC[n+]3ccc(C)cc3)cc2)cc1 | 5.07 |
| Cc1cc(C)c[n+](CCC#Cc2ccc(C#CCC[n+]3cc(C)cc(C)c3)cc2)c1 | 5.13 |
| Cc1ccc[n+](CCCCCCCCC[n+]2cccc(C)c2)c1 | 4.52 |
| Cc1ccc[n+](CCC#Cc2ccc(C#CCC[n+]3cccc(C)c3)cc2)c1 | 4.82 |
| C[N+](C)(C)CCO [CHOLINE] | 4.39 |
| CCCCCCCC[n+]1cccc([C@@H]2CCCN2C)c1 | 4.31 |
| Cc1ccc[n+](CCCCCC[n+]2cccc(C)c2)c1 | 4.59 |
| Cc1ccc[n+](CCCCCCCCCC[n+]2cccc(C)c2)c1 | 4.66 |
| c1ccc2c[n+](CCCCCC[n+]3ccc4ccccc4c3)ccc2c1 | 4.54 |
| c1ccc2c[n+](CCCCCCCCCCCC[n+]3ccc4ccccc4c3)ccc2c1 | 4.66 |
| Cc1ccc[n+](CCCC#Cc2ccccc2C#CCCC[n+]2cccc(C)c2)c1 | 3.50 |
| Cc1ccc[n+](CCCCCCCCCCC[n+]2cccc(C)c2)c1 | 4.44 |
| c1ccc2c[n+](CCCCCCCCCC[n+]3ccc4ccccc4c3)ccc2c1 | 5.00 |
| Cc1ccc[n+](CCCC#Cc2cccc(C#CCCC[n+]3cccc(C)c3)c2)c1 | 3.85 |
